Reference: ChEMBL document CHEMBL4622968, “Discovery of [1,2,4]triazolo[4,3-a]pyridines as potent Smoothened inhibitors targeting the Hedgehog pathway with improved antitumor activity in vivo” (Bioorg Med Chem, 2020)
pKd: −log10 of the molar value.

How the values were obtained:
MDA-MB-468 [1] = assay: Induction of cell cycle arrest in human MDA-MB-468 cells assessed as cell accumulation at G0/G1 phase at 14 uM incubated for 48 hrs by propidium iodide staining-based flow cytometric analysis (reference value: 38.94 %); format: functional
How it was run: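 Cells were seeded at 1.2×10^5 per well and treated for 48 h (MDA-MB-468: 14, 28, 56 μM). Cells were fixed in 75% ethanol at −20 °C overnight, stained with PI and analysed by flow cytometry. Mean ± S.D. of three independent experiments versus DMSO.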

MDA-MB-468 [2] = assay: Induction of apoptosis in human MDA-MB-468 cells assessed as necrotic cells at 14 uM incubated for 48 hrs by annexin-V-FITC staining based flow cytometric method (reference value: 1.52 %); format: functional
Protein smoothened = Protein smoothened (Homo sapiens, UniProt Q99835); assay: Binding affinity to recombinant human Smo receptor assessed as dissociation constant at equilibrium by SPR analysis
Chain of Protein smoothened (Q99835 whole entry): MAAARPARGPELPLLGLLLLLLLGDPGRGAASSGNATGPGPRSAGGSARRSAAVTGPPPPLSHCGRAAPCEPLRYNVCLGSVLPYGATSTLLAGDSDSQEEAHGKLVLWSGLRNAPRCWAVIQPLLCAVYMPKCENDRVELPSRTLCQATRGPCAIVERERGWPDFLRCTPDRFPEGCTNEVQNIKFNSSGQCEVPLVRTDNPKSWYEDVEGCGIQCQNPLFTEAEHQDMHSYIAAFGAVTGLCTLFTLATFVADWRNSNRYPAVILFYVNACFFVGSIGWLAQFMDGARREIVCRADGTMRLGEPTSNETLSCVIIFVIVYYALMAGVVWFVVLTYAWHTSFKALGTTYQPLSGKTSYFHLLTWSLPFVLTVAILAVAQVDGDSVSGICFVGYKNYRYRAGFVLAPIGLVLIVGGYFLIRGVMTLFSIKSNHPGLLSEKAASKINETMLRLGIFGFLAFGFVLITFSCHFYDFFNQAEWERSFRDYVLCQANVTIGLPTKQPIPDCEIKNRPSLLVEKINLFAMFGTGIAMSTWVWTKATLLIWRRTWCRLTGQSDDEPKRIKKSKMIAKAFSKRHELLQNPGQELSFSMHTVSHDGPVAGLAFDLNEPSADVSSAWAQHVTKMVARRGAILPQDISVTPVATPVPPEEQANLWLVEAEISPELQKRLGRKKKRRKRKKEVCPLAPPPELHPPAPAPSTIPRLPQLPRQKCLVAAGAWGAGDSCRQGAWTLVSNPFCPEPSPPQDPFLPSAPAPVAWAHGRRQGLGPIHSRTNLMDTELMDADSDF

## O=C(Nc1ccc(Cl)c(-c2nnc3c(Cl)cccn23)c1)c1ccc(Cl)nc1Cl
MDA-MB-468 [1]
  Activity: 30.69%
MDA-MB-468 [2]
  Activity: 9.4%
Protein smoothened
  pKd: 7.99
